# Test results: ChEMBL document CHEMBL5724801, “EUbOPEN Chemogenomics Library - Multiplex” (2024)
# Several values for one entry are separate records, joined by “and”; a condition that tells them apart may be missing. Equal entries are not always repeated.
# Test system: Fibroblast
# Test: Multiplex assay against human fibroblast
# Type: toxicity, cell-based
# How it was run: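 Compound was added to live cells that had been stained at seeding with Hoechst33342, BioTracker Green Microtubule Cytoskeleton Dye, MitoTracker Red and Annexin V Alexa Fluor 680, and imaging followed on a CQ1 microscope at 37°C and 5% CO2. CellPathfinder machine-learning gating divided cells into Hoechst high-intensity objects or normal cells, normal cells into healthy, pyknosed or fragmented nuclei, and pyknosed cells into mitotic or apoptotic. Tubulin, mitochondrial-mass and membrane-permeability phenotypes are per cents of healthy-nucleus cells.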
# [1] = 12 h, 1 µM, compound concentration 1 uM
# [2] = 12 h, 10 µM, compound concentration 10 uM
# [3] = 24 h, 1 µM, compound concentration 1 uM
# [4] = 24 h, 10 µM, compound concentration 10 uM
# [5] = 48 h, 1 µM, compound concentration 1 uM
# [6] = 48 h, 10 µM, compound concentration 10 uM
structure (smiles),measurement,setting,value
COc1cc(N2CCN(C)CC2)ccc1Nc1nccc(-c2cn(C)c3cnccc23)n1,Population Apoptotic (%),[1],11.76% and 10%
same,Population Fragmented Nuclei (%),[1],12.81% and 10.18%
same,Population Healthy Nuclei (%),[1],70.44% and 80.97%
same,Population Hoechst High Intensity Objects (%),[1],0%
same,Population Membrane Permeable-Phenotype (%),[1],3.5% and 4.92%
same,Population Mitochondria Different-Phenotype (%),[1],9.79% and 6.56%
same,Population Mitotic Cells (%),[1],88.24% and 90%
same,Population Normal (%),[1],100%
same,Population Pyknosed Nuclei (%),[1],16.75% and 8.85%
same,Population Tubulin-Different-Phenotype (%),[1],16.78% and 35.52%
same,Total Cell Count,[1],203 and 226
same,Population Apoptotic (%),[2],3.08% and 5.97%
same,Population Healthy Nuclei (%),[2],41.67% and 59.65%
same,Population Hoechst High Intensity Objects (%),[2],0%
same,Population Membrane Permeable-Phenotype (%),[2],13.85% and 8.82%
same,Population Mitochondria Different-Phenotype (%),[2],35.38% and 54.9%
same,Population Mitotic Cells (%),[2],96.92% and 94.03%
same,Population Normal (%),[2],100%
same,Population Pyknosed Nuclei (%),[2],41.67% and 39.18%
same,Population Tubulin-Different-Phenotype (%),[2],55.38% and 85.29%
same,Total Cell Count,[2],156 and 171
same,Population Apoptotic (%),[3],21.74% and 7.69%
same,Population Fragmented Nuclei (%),[3],12.15% and 10.47%
same,Population Healthy Nuclei (%),[3],77.1% and 84.5%
same,Population Hoechst High Intensity Objects (%),[3],0%
same,Population Membrane Permeable-Phenotype (%),[3],4.85% and 5.05%
same,Population Mitochondria Different-Phenotype (%),[3],10.3% and 3.21%
same,Population Mitotic Cells (%),[3],78.26% and 92.31%
same,Population Normal (%),[3],100%
same,Population Pyknosed Nuclei (%),[3],10.75% and 5.04%
same,Population Tubulin-Different-Phenotype (%),[3],13.94% and 38.53%
same,Total Cell Count,[3],214 and 258
same,Population Apoptotic (%),[4],5.77% and 8.77%
same,Population Healthy Nuclei (%),[4],47.62% and 66.67%
same,Population Hoechst High Intensity Objects (%),[4],0%
same,Population Membrane Permeable-Phenotype (%),[4],2.86% and 10.48%
same,Population Mitochondria Different-Phenotype (%),[4],41.43% and 41.13%
same,Population Mitotic Cells (%),[4],94.23% and 91.23%
same,Population Normal (%),[4],100%
same,Population Pyknosed Nuclei (%),[4],35.37% and 30.65%
same,Population Tubulin-Different-Phenotype (%),[4],70% and 74.19%
same,Total Cell Count,[4],147 and 186
same,Population Fragmented Nuclei (%),[5],17.86% and 7.25%
same,Population Healthy Nuclei (%),[5],77.23% and 87.02%
same,Population Hoechst High Intensity Objects (%),[5],0%
same,Population Membrane Permeable-Phenotype (%),[5],0% and 1.75%
same,Population Mitochondria Different-Phenotype (%),[5],12.72% and 3.95%
same,Population Mitotic Cells (%),[5],100% and 66.67%
same,Population Normal (%),[5],100%
same,Population Pyknosed Nuclei (%),[5],4.91% and 5.73%
same,Population Tubulin-Different-Phenotype (%),[5],12.72% and 38.16%
same,Total Cell Count,[5],224 and 262
same,Population Fragmented Nuclei (%),[6],16.88% and 21.97%
same,Population Healthy Nuclei (%),[6],73.75% and 64.57%
same,Population Hoechst High Intensity Objects (%),[6],0%
same,Population Membrane Permeable-Phenotype (%),[6],5.08% and 2.08%
same,Population Mitochondria Different-Phenotype (%),[6],31.36% and 25%
same,Population Mitotic Cells (%),[6],66.67% and 90%
same,Population Normal (%),[6],100%
same,Population Pyknosed Nuclei (%),[6],9.38% and 13.45%
same,Population Tubulin-Different-Phenotype (%),[6],44.92% and 80.56%
same,Total Cell Count,[6],160 and 223
Cc1cnc(-c2cc(N3CCN(C(=O)CCS(C)(=O)=O)CC3)ncc2Cl)c(C)c1,Population Apoptotic (%),[1],36% and 31%
same,Population Fragmented Nuclei (%),[1],9% and 22%
same,Population Healthy Nuclei (%),[1],71% and 36%
same,Population Hoechst High Intensity Objects (%),[1],1% and 9%
same,Population Membrane Permeable-Phenotype (%),[1],0% and 7%
same,Population Mitochondria Different-Phenotype (%),[1],7% and 10%
same,Population Mitotic Cells (%),[1],63% and 68%
same,Population Normal (%),[1],98% and 90%
same,Population Pyknosed Nuclei (%),[1],19% and 41%
same,Population Tubulin-Different-Phenotype (%),[1],20% and 50%
same,Total Cell Count,[1],99 and 85
same,Population Apoptotic (%),[2],40% and 26%
same,Population Fragmented Nuclei (%),[2],13% and 21%
same,Population Healthy Nuclei (%),[2],71% and 63%
same,Population Hoechst High Intensity Objects (%),[2],4% and 1%
same,Population Membrane Permeable-Phenotype (%),[2],1%
same,Population Mitochondria Different-Phenotype (%),[2],2%
same,Population Mitotic Cells (%),[2],60% and 73%
same,Population Normal (%),[2],95% and 98%
same,Population Pyknosed Nuclei (%),[2],14% and 15%
same,Population Tubulin-Different-Phenotype (%),[2],24% and 37%
same,Total Cell Count,[2],142 and 121
same,Population Apoptotic (%),[3],54% and 47%
same,Population Healthy Nuclei (%),[3],76% and 38%
same,Population Hoechst High Intensity Objects (%),[3],6% and 10%
same,Population Membrane Permeable-Phenotype (%),[3],2% and 3%
same,Population Mitochondria Different-Phenotype (%),[3],4% and 0%
same,Population Mitotic Cells (%),[3],45% and 52%
same,Population Normal (%),[3],93% and 89%
same,Population Pyknosed Nuclei (%),[3],12% and 25%
same,Population Tubulin-Different-Phenotype (%),[3],30% and 61%
same,Total Cell Count,[3],97 and 91
same,Population Apoptotic (%),[4],46% and 42%
same,Population Fragmented Nuclei (%),[4],10% and 19%
same,Population Healthy Nuclei (%),[4],79% and 67%
same,Population Hoechst High Intensity Objects (%),[4],0% and 4%
same,Population Membrane Permeable-Phenotype (%),[4],2%
same,Population Mitochondria Different-Phenotype (%),[4],6% and 9%
same,Population Mitotic Cells (%),[4],53% and 57%
same,Population Normal (%),[4],99% and 95%
same,Population Pyknosed Nuclei (%),[4],9% and 12%
same,Population Tubulin-Different-Phenotype (%),[4],28% and 38%
same,Total Cell Count,[4],135 and 116
same,Population Apoptotic (%),[5],69% and 36%
same,Population Fragmented Nuclei (%),[5],19% and 40%
same,Population Healthy Nuclei (%),[5],58% and 47%
same,Population Hoechst High Intensity Objects (%),[5],2% and 5%
same,Population Membrane Permeable-Phenotype (%),[5],0% and 12%
same,Population Mitochondria Different-Phenotype (%),[5],1% and 9%
same,Population Mitotic Cells (%),[5],30% and 63%
same,Population Normal (%),[5],97% and 94%
same,Population Pyknosed Nuclei (%),[5],21% and 12%
same,Population Tubulin-Different-Phenotype (%),[5],33% and 70%
same,Total Cell Count,[5],109 and 92
same,Population Apoptotic (%),[6],50% and 75%
same,Population Fragmented Nuclei (%),[6],21% and 29%
same,Population Healthy Nuclei (%),[6],69% and 61%
same,Population Hoechst High Intensity Objects (%),[6],2% and 3%
same,Population Membrane Permeable-Phenotype (%),[6],0% and 2%
same,Population Mitochondria Different-Phenotype (%),[6],7% and 5%
same,Population Mitotic Cells (%),[6],50% and 25%
same,Population Normal (%),[6],97% and 96%
same,Population Pyknosed Nuclei (%),[6],8% and 9%
same,Population Tubulin-Different-Phenotype (%),[6],33%
same,Total Cell Count,[6],141 and 131
